Assay [1] has as its system Aspergillus versicolor. Nature of the assay: Antifungal activity against Aspergillus versicolor ATCC 11730 after 72 hrs by serial sub-cultivation method. The assay is classed as functional. To be noted: ATCC 11730, 72 h. In short, it runs like this:
(§1)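 MFC was found by serial sub-cultivation of 2 µl into plates holding 100 µl broth per well, then incubation 72 h at 28 °C. MFC is the lowest concentration with no visible growth, taken as 99.5% killing of the original inoculum. Spore inocula came from malt agar cultures washed with 0.85% saline and 0.1% Tween 80.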

Assay [2] relates to Micrococcus flavus. In words: Antibacterial activity against Micrococcus flavus ATCC 10240 after 72 hrs by serial sub-cultivation method. To be noted: ATCC 10240, 72 h. The assay is classed as functional. The method, boiled down: (§2)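 MBC was found by serial sub-cultivation of 2 µl from the MIC wells into plates holding 100 µl broth per well, then incubation for 72 h. MBC is the lowest concentration with no visible growth, i.e. 99.5% killing of the original inoculum. Bacterial inoculum was 1.0 × 10^4 cfu per well in LB broth. Duplicate, repeated three times.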

Assay [3] relates to Aspergillus versicolor. Nature of the assay: Antifungal activity against Aspergillus versicolor ATCC 11730 after 72 hrs by serial dilution method. In kind it is functional. To be noted: ATCC 11730, 72 h. The method, boiled down:
(§3)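 Fungi were kept on malt agar at 4 °C and sub-cultured monthly. Spores were washed off the agar with sterile 0.85% saline containing 0.1% Tween 80 (v/v). Modified microdilution in 96-well plates. MIC is the lowest concentration with no visible growth under the binocular microscope. Inoculum checked on malt agar for contamination and validity.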

For assay [4], the system named is Bacillus cereus. In words: Antibacterial activity against Bacillus cereus clinical isolate after 72 hrs by serial sub-cultivation method. In kind it is functional. In short, it runs like this: as §2
Assay [5] relates to Staphylococcus aureus. In words: Antibacterial activity against Staphylococcus aureus ATCC 6538 after 72 hrs by serial sub-cultivation method. In kind it is functional. To be noted: ATCC 6538, 72 h. In short, it runs like this: as §2
For assay [6], the system named is Penicillium ochrochloron. In words: Antifungal activity against Penicillium ochrochloron ATCC 9112 after 72 hrs by serial dilution method. In kind it is functional. To be noted: ATCC 9112, 72 h. In short, it runs like this:
as §3

In assay [7] the test system is Bacillus cereus. In words: Antibacterial activity against Bacillus cereus clinical isolate after 24 hrs. In kind it is functional. In short, it runs like this:
(§4)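 Broth microdilution MIC in 96-well plates. Compounds in LB broth with bacterial inoculum of 1.0 × 10^4 cfu per well, from suspensions adjusted with sterile saline to 1.0 × 10⁵ CFU/ml. Incubated 24 h at […] as printed. MIC taken as the lowest concentration with no visible growth under the binocular microscope. OD at 655 nm also read against blank. Streptomycin and ampicillin as positive controls. Duplicate, repeated three times.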

Assay [8] relates to Fulvia fulva. Nature of the assay: Antifungal activity against Fulvia fulva TK 5318 after 72 hrs by serial dilution method. The assay is classed as functional. To be noted: TK 5318, 72 h. In short, it runs like this: as §3
Assay [9] has as its system Aspergillus niger. In words: Antifungal activity against Aspergillus niger ATCC 6275 after 72 hrs by serial sub-cultivation method. The assay is classed as functional. To be noted: ATCC 6275, 72 h. In short, it runs like this: as §1
The test system of assay [10] is Talaromyces funiculosus. In words: Antifungal activity against Penicillium funiculosum ATCC 36839 after 72 hrs by serial dilution method. The assay is classed as functional. To be noted: ATCC 36839, 72 h. In short, it runs like this: as §3
Assay [11] concerns Proteus mirabilis. In words: Antibacterial activity against Proteus mirabilis after 72 hrs by serial sub-cultivation method. The assay is classed as functional. In short, it runs like this: as §2
Assay [12] relates to Listeria monocytogenes. In words: Antibacterial activity against Listeria monocytogenes NCTC 7973 after 72 hrs by serial sub-cultivation method. In kind it is functional. To be noted: NCTC 7973, 72 h. In short, it runs like this:
as §2

For assay [13], the system named is Fulvia fulva. Nature of the assay: Antifungal activity against Fulvia fulva TK 5318 after 72 hrs by serial sub-cultivation method. In kind it is functional. To be noted: TK 5318, 72 h. In short, it runs like this: as §1
Assay [14] deals with Aspergillus flavus. Nature of the assay: Antifungal activity against Aspergillus flavus ATCC 9643 after 72 hrs by serial sub-cultivation method. In kind it is functional. To be noted: ATCC 9643, 72 h. The method, boiled down:
as §1

In assay [15] the test system is Talaromyces funiculosus. In words: Antifungal activity against Penicillium funiculosum ATCC 36839 after 72 hrs by serial sub-cultivation method. In kind it is functional. To be noted: ATCC 36839, 72 h. The method, boiled down:
as §1

The test system of assay [16] is Trichoderma viride. In words: Antifungal activity against Trichoderma viride IAM 5061 after 72 hrs by serial dilution method. The assay is classed as functional. To be noted: IAM 5061, 72 h. The method, boiled down: as §3
Assay [17] concerns Aspergillus fumigatus. Nature of the assay: Antifungal activity against Aspergillus fumigatus plant isolate after 72 hrs by serial dilution method.
Assay [18] concerns Salmonella typhimurium. Nature of the assay: Antibacterial activity against Salmonella Typhimurium ATCC 13311 after 72 hrs by serial sub-cultivation method. In kind it is functional, Salmonella enterica subsp. enterica serovar Typhimurium. To be noted: Salmonella enterica, ATCC 13311, 72 h. The method, boiled down:
as §2

Assay [19] has as its system Escherichia coli. In words: Antibacterial activity against Escherichia coli ATCC 35210 after 72 hrs by serial sub-cultivation method. To be noted: ATCC 35210, 72 h. The assay is classed as functional. The method, boiled down: as §2
Assay [20] concerns Salmonella typhimurium. In words: Antibacterial activity against Salmonella Typhimurium ATCC 13311 after 24 hrs. In kind it is functional, Salmonella enterica subsp. enterica serovar Typhimurium. To be noted: Salmonella enterica, ATCC 13311, 24 h. The method, boiled down: as §4
Assay [21] deals with Aspergillus fumigatus. Nature of the assay: Antifungal activity against Aspergillus fumigatus plant isolate after 72 hrs by serial sub-cultivation method.
Assay [22] concerns Aspergillus flavus. Nature of the assay: Antifungal activity against Aspergillus flavus ATCC 9643 after 72 hrs by serial dilution method. In kind it is functional. To be noted: ATCC 9643, 72 h. The method, boiled down:
as §3

Assay [23] has as its system Escherichia coli. Nature of the assay: Antibacterial activity against Escherichia coli ATCC 35210 after 24 hrs. To be noted: ATCC 35210, 24 h. The assay is classed as functional. The method, boiled down:
as §4

Assay [24] has as its system Trichoderma viride. In words: Antifungal activity against Trichoderma viride IAM 5061 after 72 hrs by serial sub-cultivation method. The assay is classed as functional. To be noted: IAM 5061, 72 h. In short, it runs like this:
as §1

In assay [25] the test system is Pseudomonas aeruginosa. In words: Antibacterial activity against Pseudomonas aeruginosa ATCC 27853 after 72 hrs by serial sub-cultivation method. In kind it is functional. To be noted: ATCC 27853, 72 h. In short, it runs like this:
as §2

In assay [26] the test system is Micrococcus flavus. Nature of the assay: Antibacterial activity against Micrococcus flavus ATCC 10240 after 24 hrs. In kind it is functional. To be noted: ATCC 10240, 24 h. In short, it runs like this: as §4
For assay [27], the system named is Staphylococcus aureus. Nature of the assay: Antibacterial activity against Staphylococcus aureus ATCC 6538 after 24 hrs. The assay is classed as functional. To be noted: ATCC 6538, 24 h. In short, it runs like this:
as §4

Assay [28] relates to Proteus mirabilis. In words: Antibacterial activity against Proteus mirabilis after 24 hrs. In kind it is functional. The method, boiled down:
as §4

Assay [29] has as its system Penicillium ochrochloron. Nature of the assay: Antifungal activity against Penicillium ochrochloron ATCC 9112 after 72 hrs by serial sub-cultivation method. The assay is classed as functional. To be noted: ATCC 9112, 72 h. The method, boiled down:
as §1

Assay [30] has as its system Pseudomonas aeruginosa. Nature of the assay: Antibacterial activity against Pseudomonas aeruginosa ATCC 27853 after 24 hrs. To be noted: ATCC 27853, 24 h. The assay is classed as functional. In short, it runs like this: as §4
For assay [31], the system named is Listeria monocytogenes. In words: Antibacterial activity against Listeria monocytogenes NCTC 7973 after 24 hrs. To be noted: NCTC 7973, 24 h. In kind it is functional. In short, it runs like this: as §4
For assay [32], the system named is Aspergillus niger. Nature of the assay: Antifungal activity against Aspergillus niger ATCC 6275 after 72 hrs by serial dilution method. The assay is classed as functional. To be noted: ATCC 6275, 72 h. The method, boiled down: as §3

Structures are written as SMILES. ≈ marks a conversion by molar mass, not a printed value.

`O=C1N/C(=N/c2nc(C34CC5CC(CC(C5)C3)C4)cs2)S/C1=C\c1ccccc1[N+](=O)[O-]`: the MFC (in general, the smallest concentration meeting the test's criterion for killing the fungus) stood at 16.1 µM (≈ 7.51 µg/mL) in assay [1]; 21.5 µM (≈ 10 µg/mL) in [9]; 10.8 µM (≈ 5.04 µg/mL) in assay [13]; 21.5 µM (≈ 10 µg/mL) in [14]; 21.5 µM (≈ 10 µg/mL) in assay [15]; 21.5 µM (≈ 10 µg/mL) in [21]. Moreover, the MFC in [24] and in [29] was 21.5 µM (≈ 10 µg/mL) each time. For the same compound, the MBC – broadly, the lowest tested concentration that kills the bacteria rather than only halting them – in assay [2] stood at 43 µM (≈ 20.1 µg/mL); in assay [4] it was 21.5 µM (≈ 10 µg/mL); in [5], 21.5 µM (≈ 10 µg/mL); in assay [11], 64.5 µM (≈ 30.1 µg/mL); in [12], 43 µM (≈ 20.1 µg/mL); in assay [18] it was 43 µM (≈ 20.1 µg/mL). In addition, the MBC in assay [19] and in assay [25] was 43 µM (≈ 20.1 µg/mL) each time. Also, the MIC (as a rule, the smallest concentration in the dilution series that meets the test's criterion for growth inhibition) is 10.8 µM (≈ 5.04 µg/mL) in assay [3]; 10.8 µM (≈ 5.04 µg/mL) in assay [6]; 10.8 µM (≈ 5.04 µg/mL) in [7]; 5.4 µM (≈ 2.52 µg/mL) in assay [8]; 10.8 µM (≈ 5.04 µg/mL) in [10]; 10.8 µM (≈ 5.04 µg/mL) in assay [16]. For the same compound, the MIC was 10.8 µM (≈ 5.04 µg/mL) in assay [17]; 21.5 µM (≈ 10 µg/mL) in assay [20]; 16.1 µM (≈ 7.51 µg/mL) in assay [22]; 21.5 µM (≈ 10 µg/mL) in assay [23]; 21.5 µM (≈ 10 µg/mL) in assay [26]; 16.1 µM (≈ 7.51 µg/mL) in [27]. Moreover, the MIC in [28] came out at 43 µM (≈ 20.1 µg/mL); in assay [30], 21.5 µM (≈ 10 µg/mL); in assay [31] it was 21.5 µM (≈ 10 µg/mL); in assay [32], 16.1 µM (≈ 7.51 µg/mL).
Turning to `c1ccc(-c2ccc(C(c3ccccc3)n3ccnc3)cc2)cc1` (centres undefined) [BIFONAZOLE], the MFC in assay [1] was found to be 640 µM (≈ 199 µg/mL); in assay [9], 640 µM (≈ 199 µg/mL); in [13] it was 640 µM (≈ 199 µg/mL); in assay [14], 640 µM (≈ 199 µg/mL); in [15], 800 µM (≈ 248 µg/mL); in [21], 640 µM (≈ 199 µg/mL). In addition, the MFC in [24] stood at 800 µM (≈ 248 µg/mL); in assay [29], 640 µM (≈ 199 µg/mL). The MIC was 320 µM (≈ 99.3 µg/mL) in [3]; 480 µM (≈ 149 µg/mL) in [6]; 320 µM (≈ 99.3 µg/mL) in [8]; 640 µM (≈ 199 µg/mL) in [10]; 640 µM (≈ 199 µg/mL) in [16]; 480 µM (≈ 149 µg/mL) in [17]. The minimal inhibitory concentration (MIC) in assay [22] and in assay [32] was 480 µM (≈ 149 µg/mL) in each case.
With `CC(=O)N1CCN(c2ccc(OCC3COC(Cn4ccnc4)(c4ccc(Cl)cc4Cl)O3)cc2)CC1` (centres undefined) [KETOCONAZOLE], the MFC was 950 µM (≈ 505 µg/mL) in [1]; 950 µM (≈ 505 µg/mL) in [9]; 950 µM (≈ 505 µg/mL) in assay [13]; 3800 µM (≈ 2020 µg/mL) in [14]; 950 µM (≈ 505 µg/mL) in assay [15]; 950 µM (≈ 505 µg/mL) in [21]. The MFC in assay [24] was 5700 µM (≈ 3030 µg/mL); in assay [29], 3800 µM (≈ 2020 µg/mL). Further, the MIC came to 380 µM (≈ 202 µg/mL) in assay [3]; 3800 µM (≈ 2020 µg/mL) in assay [6]; 380 µM (≈ 202 µg/mL) in [8]; 380 µM (≈ 202 µg/mL) in [10]; 4750 µM (≈ 2520 µg/mL) in assay [16]; 380 µM (≈ 202 µg/mL) in assay [17]. In addition, the results for the MIC in [22] and in [32] were 2850 µM (≈ 1510 µg/mL) and 380 µM (≈ 202 µg/mL), respectively.
